By IC50 is commonly meant the concentration that gives 50% inhibition.

Results on 1 compound are retold here after ChEMBL document CHEMBL3352174, “Identification of a New RXRα Antagonist Targeting the Coregulator-Binding Site” (ACS Med Chem Lett, 2014).

Positions count from the first letter of the chain named. Activity calls are given as the source filed them. No cut-off for these calls is given here.

The test system of test [1] is A549. Description: Induction of apoptosis in TNFalpha-stimulated human A549 cells assessed as PARP cleavage at 5 and 10 uM pre-treated for 24 hrs before TNFalpha addition by immunoblotting method. It is filed as functional, cell-based. In a few lines:
(§1)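 A549 or HepG2 cells were treated with compound for 24 h, with or without subsequent TNFα (20 ng/mL) for 30 min. Lysates were immunoblotted for PARP cleavage as the apoptosis marker. One of three to five similar experiments shown.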
(Immunoblotting shows a protein as a band on a membrane.)

A further test has as its system MCF7. Description: Growth inhibition of tRXRalpha stably expressing human MCF7 cells at 2 to 10 uM after 48 hrs by MTT assay. It is filed as functional, cell-based. (Tetrazolium assays rely on reduction of a dye to a coloured formazan, in cell work by metabolically active cells.)
In test [2] the target is T1, Retinoic acid receptor RXR-alpha (Homo sapiens, UniProt P19793).
T1 sequence (P19793 whole entry): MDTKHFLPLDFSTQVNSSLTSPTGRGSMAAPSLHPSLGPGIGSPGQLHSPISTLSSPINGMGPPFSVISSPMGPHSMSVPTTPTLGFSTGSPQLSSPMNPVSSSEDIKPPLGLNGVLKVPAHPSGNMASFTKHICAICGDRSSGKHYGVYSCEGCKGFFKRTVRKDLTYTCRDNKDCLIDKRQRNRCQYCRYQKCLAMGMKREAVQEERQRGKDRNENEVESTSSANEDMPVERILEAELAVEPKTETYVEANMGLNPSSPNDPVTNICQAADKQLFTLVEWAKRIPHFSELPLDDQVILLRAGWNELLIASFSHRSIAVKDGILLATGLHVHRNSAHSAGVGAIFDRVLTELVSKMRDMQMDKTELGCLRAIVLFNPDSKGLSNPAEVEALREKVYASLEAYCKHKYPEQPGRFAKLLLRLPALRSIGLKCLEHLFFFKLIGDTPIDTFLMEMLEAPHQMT
Kind of test: Antagonist activity against Myc-tagged RXRalpha ligand binding domain (unknown origin) expressed in human HEK293T cells assessed as inhibition of 9-cis-RA-induced receptor transactivation after 18 hrs by luciferase reporter gene based mammalian one-hybrid assay. It is filed as cell-based, HEK-293T. In a few lines:
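HEK293T cells co-transfected with pG5-Luc and pBind-RXRα-LBD. […] Luciferase reporter activity measured. Mean ± SD.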
(In general: A reporter such as luciferase makes a cellular process visible.)

Test [3] concerns the target Retinoic acid receptor RXR-alpha/oxysterols receptor LXR-alpha (Homo sapiens) (UniProt P19793+Q13133). Description: Antagonist activity against RXRalpha/LXRalpha ligand binding domain (unknown origin) expressed in human HEK293T cells assessed as inhibition of 9-cis-RA/T09-induced receptor transactivation at 2 and 10 uM after 18 hrs by luciferase reporter gene based mammalian one-hybrid assay. It is filed as cell-based. Particulars: HEK-293T.

Test [4] addresses Nuclear receptor subfamily 4immunitygroup A member 1 (Homo sapiens) (UniProt P22736). Kind of test: Antagonist activity against Nur77 ligand binding domain (unknown origin) expressed in human MCF7 cells assessed as inhibition of all-trans-RA-induced receptor transactivation at 10 uM after 18 hrs by luciferase reporter gene based mammalian one-hybrid assay. It is filed as cell-based. In a few lines: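 MCF-7 cells co-transfected with pG5-Luc and the pBind-LBD fusion: Nur77, RARγ or ER. Agonists were all-trans-RA 10⁻⁷ M for RARγ and Nur77, and propyl pyrazole triol 10 μM for ER. Compound at 10 μM for 18 h. Dual-luciferase read-out normalized to Renilla. Mean ± SD.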

Test [5] concerns T2, Retinoic acid receptor RXR-alpha (Homo sapiens), P19793 [A272W].
T2 sequence (whole entry): T1 sequence (P19793 whole entry) with A272W
Kind of test: Antagonist activity against RXRalpha A272W/F313A mutant (unknown origin) expressed in human HEK293T cells assessed as inhibition of constitutive receptor transactivation at 1 to 10 uM after 18 hrs by luciferase reporter gene based mammalian one-hybrid assay. Conditions: HEK-293T.

Test [6] deals with A549. Kind of test: Induction of apoptosis in human A549 cells assessed as PARP cleavage at 5 and 10 uM by immunoblotting method. It is filed as functional, cell-based. In a few lines:
as §1

The target of test [7] is T3, Retinoic acid receptor RXR-alpha (Homo sapiens) (UniProt P19793).
T3 sequence (whole entry): T1 sequence (P19793 whole entry)
Kind of test: Antagonist activity against RXRalpha delta80 mutant (unknown origin) expressed in human A549 cells assessed as reduction in TNFalpha-induced interaction of Myc-tagged RXRalpha- delta80 with p85alpha by co-immunoprecipitation assay. In kind it is cell-based. In a few lines:
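A549 cells were transfected with Myc-RXRα-Δ80 (truncated RXRα mimic) and treated with or without TNFα and/or compound. Anti-Myc immunoprecipitates were immunoblotted for endogenous p85α and Myc-RXRα-Δ80. One of three to five similar experiments shown.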

In test [8] the test system is T4, Retinoic acid receptor RXR-alpha (Homo sapiens), P19793 [V298S].
T4 sequence (whole entry): T1 sequence (P19793 whole entry) with V298S
Kind of test: Antagonist activity against RXRalpha V298S mutant (unknown origin) expressed in human HEK293T cells assessed as inhibition of 9-cis-RA-induced receptor transactivation at 1 to 10 uM after 18 hrs by luciferase reporter gene based mammalian one-hybrid assay. Particulars: HEK-293T. It is filed as cell-based. In a few lines:
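HEK-293T cells co-transfected with pG5-Luc and an RXRα mutant vector (V298S as pBind fusion; A272W, C432W LBP mutants). […] Luciferase read-out. Mean ± SD.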

Test [9] addresses T3, Retinoic acid receptor RXR-alpha (Homo sapiens). Kind of test: Antagonist activity against RXRalpha in human PC3 cells assessed as inhibition of AKT phosphorylation at 5 and 10 uM after 24 hrs by Western blotting method. It is filed as cell-based. Conditions: PC-3.
The target in test [10] is Retinoic acid receptor alpha/Retinoid X receptor alpha (Homo sapiens) (UniProt P10276+P19793). Kind of test: Antagonist activity against RXRalpha/RARalpha ligand binding domain (unknown origin) expressed in human HEK293T cells assessed as inhibition of 9-cis-RA/T09-induced receptor transactivation at 2 and 10 uM after 18 hrs by luciferase reporter gene based mammalian one-hybrid assay. It is filed as cell-based. Conditions: HEK-293T.

Nuclear receptor subfamily 4immunitygroup A member 1 (Homo sapiens), sequence (P22736 whole entry, the tested form may be a part): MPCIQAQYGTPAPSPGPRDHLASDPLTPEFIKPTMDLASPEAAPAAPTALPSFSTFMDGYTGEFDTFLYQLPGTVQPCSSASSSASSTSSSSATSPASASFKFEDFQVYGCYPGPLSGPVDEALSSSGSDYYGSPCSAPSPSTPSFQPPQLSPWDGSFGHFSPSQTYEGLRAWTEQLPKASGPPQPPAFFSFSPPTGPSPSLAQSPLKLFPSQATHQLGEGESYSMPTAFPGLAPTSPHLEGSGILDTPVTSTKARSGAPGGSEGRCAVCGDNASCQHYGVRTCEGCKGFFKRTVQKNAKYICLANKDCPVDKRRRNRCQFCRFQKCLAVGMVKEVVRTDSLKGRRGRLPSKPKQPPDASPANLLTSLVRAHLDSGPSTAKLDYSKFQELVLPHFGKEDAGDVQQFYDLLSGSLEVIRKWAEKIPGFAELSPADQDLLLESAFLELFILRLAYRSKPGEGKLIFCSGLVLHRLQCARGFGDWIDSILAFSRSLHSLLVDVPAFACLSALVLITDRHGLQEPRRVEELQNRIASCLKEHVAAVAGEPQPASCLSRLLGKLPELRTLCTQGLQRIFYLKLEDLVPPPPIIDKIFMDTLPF

As for `Cc1cc(=O)oc2c(/C=N/NC(=O)CSc3nc4ccccc4s3)c(O)ccc12`, the outcome in the test on A549 [1] and in the test with A549 [6] was Active. In the test on MCF7, the “growth inhibition (GI)” value is “Active”. In addition, the IC50 in test [2] is 2.45 µM. The inhibition result in test [3], in test [4], in [8] and in test [10] was “inactive” in each case. Besides, the inhibition entry in test [5] was “Dose-dependent effect”. For the same compound, the inhibition entry in [7] and in test [9] was “Active” in each case.
